A selection: hits, their analogues and other compounds. The true share with any hit is near 0.6%.
Tn6 DDE FP: DD(E)-Tn6 binding inhibition, primary FP screen. AID 720509. 0.21% of 370,000 active. inhibition, % at 8.3 µM. Fibrin DD(E) TRITC-Tn6 fluorescence polarization displacement;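 active means inhibition above a per-campaign cutoff: mean of compounds within control limits plus 3 SD, cut at about 15% in these data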;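 further: 0% = median of all compound wells on the plate and 100% = blocking peptide control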
Target sequence (P02675 whole entry, looked up): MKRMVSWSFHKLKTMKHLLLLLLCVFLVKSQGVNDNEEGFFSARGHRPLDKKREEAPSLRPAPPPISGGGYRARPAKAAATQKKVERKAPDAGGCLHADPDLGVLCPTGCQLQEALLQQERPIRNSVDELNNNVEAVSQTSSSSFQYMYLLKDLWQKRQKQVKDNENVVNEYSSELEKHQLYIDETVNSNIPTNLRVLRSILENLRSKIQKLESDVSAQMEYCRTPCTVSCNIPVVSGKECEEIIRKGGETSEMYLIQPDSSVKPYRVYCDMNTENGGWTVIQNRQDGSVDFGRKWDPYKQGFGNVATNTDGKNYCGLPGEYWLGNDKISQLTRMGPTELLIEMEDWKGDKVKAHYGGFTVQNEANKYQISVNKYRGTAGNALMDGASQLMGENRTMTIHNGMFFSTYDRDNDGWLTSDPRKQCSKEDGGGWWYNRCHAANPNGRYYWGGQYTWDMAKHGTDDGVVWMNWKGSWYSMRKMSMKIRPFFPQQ
LANA DNA inh: KSHV C-LANA DNA binding inhibition; MBP-C-LANA/FAM-LBS DNA binding, fluorescence polarization; inhibition, % at 9 µM; 0.078% of 340,000 active; AID 504423;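 active means highest replicate inhibition at or above 60% at 9 µM, even if other replicates fall short; inactive means all replicates below 60% inhibition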;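 further: 0% = neutral control wells and 100% = 4 µM acridine orange control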
Rtt109 HAT inh: C. albicans Rtt109 histone acetyltransferase inhibition; 0.16% of 330,000 active; AID 540336; purified Rtt109/Vps75, ThioGlo CoA-SH fluorescence, 4 h; inhibition, % at 34.9 µM;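 active means inhibition of at least 50% in every replicate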
Keap1 Nrf2 FP: disrupts human Keap1 binding to Nrf2 peptide; Keap1 Kelch-Nrf2 peptide fluorescence polarization, 1536-well; inhibition, % at 9.4 µM; 0.15% of 340,000 active; AID 504523; in the data active means inhibition above about 12%;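 further: human Keap1 Kelch domain with fluorescein labeled Nrf2 9mer peptide probe; 0% = neutral control wells and 100% = peptide positive control; higher means more block of Keap1 binding to Nrf2 peptide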
Tn7 DDE FP: disrupts Tn7 cyclic peptide binding to fibrin D-Dimer-E complex. P02675. FP displacement of FITC-Tn7 peptide from fibrin DD(E); 0% = median of compound wells per plate. inhibition, % at 8.3 µM. 0.13% of 370,000 active. AID 720508;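 active means inhibition above the mean of compounds falling within the control limits plus 3 SD of them, cut at about 14% in these data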;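 further: 0% = plate median of compound wells and 100% = 10 µM Aha-Tn7 peptide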
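System: human fibrin DD(E); quantity: Fibrin-DD(E) at 2 µM final; also added: fluorescent Tn7 probe at 0.1 µM; compound dosing: single nominal test concentration of 8.3 µM per compound; schedule: 10 min preincubation, 3 h with tracer, room temperature; detection: fluorescence polarization of the labelled Tn7 tracer; repeats: one replicate per compound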
An asterisk follows results filed as active.

Cc1ccc2nc(N(CCCN(C)C)C(=O)c3ccc4c(c3)CCCC4)sc2c1 was read as Tn6 DDE FP 0, LANA DNA inh 0, Rtt109 HAT inh 63*, Keap1 Nrf2 FP -5 and Tn7 DDE FP 0.
For CCCCCCCCCCOC(=O)Cn1c(COc2ccccc2)[n+](C)c2ccccc21 the results were Tn6 DDE FP 1, LANA DNA inh -1, Rtt109 HAT inh -5, Keap1 Nrf2 FP 2 and Tn7 DDE FP 1.
`O=C(NCc1ccc2c(c1)OCO2)c1ccc(CS(=O)Cc2cccc(Cl)c2)o1` (stereo unspecified) gave Tn6 DDE FP 7, LANA DNA inh -1, Rtt109 HAT inh 52*, Keap1 Nrf2 FP -1 and Tn7 DDE FP -2.
`O=C(Nc1c(-c2ccccc2)nc2ncccn12)c1ccc(F)cc1` gave Tn6 DDE FP -7 and Tn7 DDE FP -2.
For CCCCCC[N+](C)(C)CC/C=C1/c2ccccc2Sc2ccc(Cl)cc21 the results were Tn6 DDE FP -8, LANA DNA inh -1, Rtt109 HAT inh 73*, Keap1 Nrf2 FP 2 and Tn7 DDE FP -5.
CCCCCCCCCn1c2c(c(=N)c3c1CCC3)CCC2 was read as LANA DNA inh -2, Rtt109 HAT inh 68* and Keap1 Nrf2 FP 0.
COc1cccc(NC(=O)C2CCCN2C(=O)Nc2cccc3c2OCO3)c1 (stereo unspecified) was read as Tn6 DDE FP 5 and Tn7 DDE FP 9.
N#CC1(C#N)C(c2ccccc2)OC23CCCCCC2C1(C#N)C(=N)O3 (stereo unspecified) was read as Tn6 DDE FP 4, LANA DNA inh 4, Rtt109 HAT inh -25, Keap1 Nrf2 FP 0 and Tn7 DDE FP -3.
For O=C(COc1ccccc1Cl)NCCNC(=O)c1cccnc1 the results were Tn6 DDE FP -1, LANA DNA inh 1, Rtt109 HAT inh -1, Keap1 Nrf2 FP -3 and Tn7 DDE FP 4.
Screening NNc1nnc2c3cc(F)ccc3n(Cc3ccccc3)c2n1 returned Tn6 DDE FP 1, LANA DNA inh 62*, Rtt109 HAT inh 3, Keap1 Nrf2 FP -1 and Tn7 DDE FP 5.
Screening CCN1CCN(CCNC(=O)Nc2ccc([N+](=O)[O-])cc2)CC1 returned Tn6 DDE FP 8, LANA DNA inh 1, Rtt109 HAT inh 2, Keap1 Nrf2 FP -2 and Tn7 DDE FP 1.
For CC(C)(C)c1cc(N)n2nc(C(C)(C)C)cc2n1 the results were Tn6 DDE FP -2, LANA DNA inh 1, Rtt109 HAT inh 53*, Keap1 Nrf2 FP 1 and Tn7 DDE FP -1.
`CC1(C)CC2(CC(c3ccccc3F)c3ccc(O)c(O)c3O2)NC(=S)N1` (stereo unspecified) gave Tn6 DDE FP -1, LANA DNA inh 0, Rtt109 HAT inh 175*, Keap1 Nrf2 FP -1 and Tn7 DDE FP 8.
For O=C1C(=Cc2ccc(Br)o2)C(=O)c2ccccc21 the results were LANA DNA inh 106*, Rtt109 HAT inh 43 and Keap1 Nrf2 FP inconclusive.
`Nc1ccc(-c2c3ccc(=O)cc-3oc3cc(O)ccc23)c(C(=O)O)c1` gave LANA DNA inh 171*, Rtt109 HAT inh -56 and Keap1 Nrf2 FP -17.
Screening O=C(CSCc1cnn(-c2ccccc2)c1-n1cccc1)NCc1cccnc1 returned Tn6 DDE FP -9, LANA DNA inh 80*, Rtt109 HAT inh 5, Keap1 Nrf2 FP 2 and Tn7 DDE FP -3.
Screening Cc1ccc(C(=O)NN2C(=O)/C(=C/c3cn(C)c4ccccc34)SC2=S)cc1 returned Tn6 DDE FP -2, LANA DNA inh 3, Rtt109 HAT inh -2, Keap1 Nrf2 FP -2 and Tn7 DDE FP -4.
For COc1cc(C=c2c3ccccc3n3c2cc(-c2ccccc2)[n+]3C)cc(OC)c1OC the results were Tn6 DDE FP 17*, LANA DNA inh 0, Rtt109 HAT inh 7, Keap1 Nrf2 FP -12 and Tn7 DDE FP 3.
`C=Cc1c(C)c2cc3[nH]c(cc4nc(cc5nc(cc1[nH]2)C(C)=C5CCC(=O)O)C(CCC(=O)O)=C4C)c(C)c3C=C` gave Tn6 DDE FP 31*, LANA DNA inh 64*, Rtt109 HAT inh 16, Keap1 Nrf2 FP 1 and Tn7 DDE FP -1.
CCN(CC)c1nc2c(c(=O)[nH]c(=O)n2C)n1CCOc1ccccc1 was read as Tn6 DDE FP 1, LANA DNA inh 0, Rtt109 HAT inh 58*, Keap1 Nrf2 FP -3 and Tn7 DDE FP 0.
For O=C(O)CCc1ccc(-c2cccs2)o1 the results were LANA DNA inh 3, Rtt109 HAT inh 53* and Keap1 Nrf2 FP -2.
For Cc1ccc(S(=O)(=O)N2O[C@@H](c3ccccc3)C[C@H]2CON2C(C)(C)CCCC2(C)C)cc1 the results were Tn6 DDE FP -4 and Tn7 DDE FP 1.
For O=C(Nc1ccccc1Oc1ccccc1)NC1CCCCN(Cc2cccc(Cl)c2)C1=O (stereo unspecified) the results were Tn6 DDE FP 1 and Tn7 DDE FP 2.
Screening O=C1CC(=O)N(Cc2ccco2)C(=O)N1 returned Tn6 DDE FP -11, LANA DNA inh 94*, Rtt109 HAT inh -5, Keap1 Nrf2 FP -18 and Tn7 DDE FP -6.
CCc1ccc(S(=O)(=O)Nc2cc(SCC(=O)O)c(O)c3ccccc23)cc1 was read as Tn6 DDE FP -6, LANA DNA inh 2, Rtt109 HAT inh -5, Keap1 Nrf2 FP -29 and Tn7 DDE FP 4.
Screening CCc1cccc(NC(=O)C2CCCN(c3ncnc4c3nc3n4CCCCC3)C2)c1 (stereo unspecified) returned Tn6 DDE FP 5, LANA DNA inh -1, Rtt109 HAT inh 87*, Keap1 Nrf2 FP 2 and Tn7 DDE FP -6.
For Cc1ccccc1Cn1cc(CN2[C@H](Cc3ccccc3)COc3cc(Br)ccc3S2(=O)=O)nn1 the results were Tn6 DDE FP -1 and Tn7 DDE FP 0.
COc1cc(C(c2nnnn2C(C)(C)C)N2CCN(c3nc4ccccc4s3)CC2)ccc1O (stereo unspecified) was read as Tn6 DDE FP 10, LANA DNA inh 1, Rtt109 HAT inh 66*, Keap1 Nrf2 FP -9 and Tn7 DDE FP -1.
COc1ccc2nc(NC(=O)CN3C(=O)NC4(CCCC4)C3=O)sc2c1 was read as Tn6 DDE FP 1, LANA DNA inh -1, Rtt109 HAT inh 1, Keap1 Nrf2 FP 1 and Tn7 DDE FP 4.
Screening C/C(=C\c1ccc2c(c1)OCO2)C1Nc2cccc3cccc(c23)N1 returned Tn6 DDE FP -13, LANA DNA inh 62*, Rtt109 HAT inh -6, Keap1 Nrf2 FP 7 and Tn7 DDE FP 7.
For O=C(O)c1ccc(-n2cccc2/C=C2/SC(=O)N(CC(=O)N3CCCC3)C2=O)cc1 the results were Tn6 DDE FP 5, LANA DNA inh 64*, Rtt109 HAT inh -4, Keap1 Nrf2 FP 3 and Tn7 DDE FP 5.
For N#CCc1nc2n(n1)Cc1ccccc1-2 the results were Tn6 DDE FP 3, LANA DNA inh -1, Rtt109 HAT inh 73*, Keap1 Nrf2 FP -3 and Tn7 DDE FP 1.

Bioassay records from PubChem.
